Assay [1] has as its target T1, Cannabinoid receptor 2 (Homo sapiens, UniProt P34972). In words: Inverse agonist activity at CB2 receptor (unknown origin) expressed in HEK cells assessed as increase in cAMP production at 5 x 10^-6 to 5 x 10^-10 M measured at 50 mins by ACTOne dye-based fluorescence assay in presence of forskolin and Ro 20-1724 relative to control. Format: functional, cell-based. The note with it: HEK293. The essentials: (§1)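 HEK-CNG+CB1 or HEK-CNG+CB2 cells, plus parental HEK-CNG, were plated at 50,000 cells/well in DMEM with 10% FBS the day before. Membrane potential dye was loaded for 1 h in the dark at room temperature. Ligands were added at 5x10⁻⁶ to 5x10⁻¹⁰ final, with 25 µM Ro 20-1724 and 800 nM forskolin, in DPBS with 2.5% DMSO. Fluorescence (Ex 540, Em 590 nm) was read at 50 min. At least six biological replicates were run, with non-linear fitting.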

In assay [2] the target is T1, Cannabinoid receptor 2. In words: Inverse agonist activity at CB2 receptor (unknown origin) expressed in HEK cells assessed as increase in cAMP production measured at 50 mins by ACTOne dye-based fluorescence assay in presence of forskolin and Ro 20-1724. Format: functional, cell-based, HEK293. The essentials:
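HEK-CNG+CB1 or HEK-CNG+CB2 cells, plus parental HEK-CNG, were plated at 50,000 cells/well in DMEM with 10% FBS the day before. Membrane potential dye was loaded for 1 h in the dark at room temperature. At least six biological replicates were run, with non-linear fitting.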

The target in assay [3] is T2, Cannabinoid receptor 1 (Homo sapiens, UniProt P21554). In words: Displacement of [3H]-CP55940 from CB1 receptor (unknown origin) expressed in HEK-CNG cell membranes after 90 mins by liquid scintillation counting analysis. (Loss of bound radioactivity is the signal in a displacement assay; it reports binding, not function.)
Assay [4] deals with T1, Cannabinoid receptor 2. In words: Displacement of [3H]-CP55940 from CB2 receptor (unknown origin) expressed in HEK-CNG cell membranes after 90 mins by liquid scintillation counting analysis.
Assay [5] concerns the target T2, Cannabinoid receptor 1. Description: Inverse agonist activity at CB1 receptor (unknown origin) expressed in HEK cells assessed as increase in cAMP production measured at 50 mins by ACTOne dye-based fluorescence assay in presence of forskolin and Ro 20-1724. Format: functional, cell-based, HEK293. The essentials:
as §1

Assay [6] deals with T2, Cannabinoid receptor 1. In words: Inverse agonist activity at CB1 receptor (unknown origin) expressed in HEK cells assessed as increase in cAMP production at 5 x 10^-6 to 5 x 10^-10 M measured at 50 mins by ACTOne dye-based fluorescence assay in presence of forskolin and Ro 20-1724 relative to control. Format: functional, cell-based. The note with it: HEK293. The essentials: as §1
(Cyclic AMP is a second messenger, typically raised through Gs and lowered through Gi signalling.)

For another assay, the species on record is Homo sapiens. In words: Selectivity ratio of Ki for CB1 receptor (unknown origin) to Ki for CB2 receptor (unknown origin).
The target of assay [7] is T1, Cannabinoid receptor 2. In words: Non-competitive antagonist activity at CB2 receptor (unknown origin) expressed in HEK cells incubated in dark condition for 30 mins prior to CP55940 addition measured at 50 mins by Schild plot analysis. Format: cell-based. The note with it: HEK293. The essentials: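 HEK-CNG+CB2 cells were loaded with membrane potential dye. After 30 min, antagonist in DPBS with 2.5% DMSO was added and incubated 30 more min in the dark at room temperature. CP 55,940 was then added with 25 µM Ro 20-1724 and 800 nM forskolin (final). Fluorescence was read at 50 min.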

Activity calls are given as the source filed them. No cut-off for these calls is given here. A value given as a limit tells only on which side of the number the result lay.

T1 sequence (P34972 whole entry): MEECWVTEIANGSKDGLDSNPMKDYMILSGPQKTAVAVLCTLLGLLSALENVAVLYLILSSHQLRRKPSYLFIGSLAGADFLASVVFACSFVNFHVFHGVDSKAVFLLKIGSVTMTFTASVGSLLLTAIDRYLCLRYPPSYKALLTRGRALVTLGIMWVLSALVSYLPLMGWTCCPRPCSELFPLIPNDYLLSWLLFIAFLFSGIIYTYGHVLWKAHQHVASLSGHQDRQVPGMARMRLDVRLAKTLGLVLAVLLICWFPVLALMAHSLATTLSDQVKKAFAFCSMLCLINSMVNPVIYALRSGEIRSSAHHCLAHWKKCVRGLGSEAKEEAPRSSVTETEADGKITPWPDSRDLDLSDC
T2 sequence (P21554 whole entry): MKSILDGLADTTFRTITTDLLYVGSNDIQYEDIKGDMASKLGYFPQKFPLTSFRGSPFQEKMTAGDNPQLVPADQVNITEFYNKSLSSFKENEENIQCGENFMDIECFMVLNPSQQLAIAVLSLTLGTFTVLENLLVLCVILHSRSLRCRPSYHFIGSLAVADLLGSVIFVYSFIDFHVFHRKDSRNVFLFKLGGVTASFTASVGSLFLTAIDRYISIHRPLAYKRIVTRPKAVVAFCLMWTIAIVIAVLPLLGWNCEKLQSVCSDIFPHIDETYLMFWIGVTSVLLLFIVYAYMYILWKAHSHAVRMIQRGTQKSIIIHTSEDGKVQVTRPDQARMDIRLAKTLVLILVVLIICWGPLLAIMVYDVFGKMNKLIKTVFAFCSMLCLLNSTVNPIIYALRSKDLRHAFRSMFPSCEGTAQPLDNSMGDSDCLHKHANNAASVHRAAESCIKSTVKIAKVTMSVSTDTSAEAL

On to `CCCc1ccc(C(=O)c2cc(O)c(-c3cc(Cl)cc(Cl)c3)c(O)c2)cc1`, for which the Efficacy on Cannabinoid receptor 2 [1] was found to be 50%. The EC50 – broadly, the concentration that produces a half-maximal response – at Cannabinoid receptor 2 [2] (read-out: EC50) was 0.0288 µM; at Cannabinoid receptor 1 [5] (hek293), “Not Active”. Moreover, the Ki (as a rule, a dissociation constant, usually derived from enzyme kinetics or from competition with a known ligand) is over 10 µM on Cannabinoid receptor 1 [3] and 0.0599 µM at Cannabinoid receptor 2 [4].
For `CC(C)(C)c1ccc(C(=O)c2cc(O)c(-c3cc(Cl)cc(Cl)c3)c(O)c2)cc1` the same measures were 275%, 3.97 µM, “Not Active”, 2.53 µM and 3.17 µM.
Turning to `COc1cc(C(=O)c2ccc(Cl)cc2)cc(O)c1-c1cc(Cl)cc(Cl)c1`, the figures for the Efficacy on Cannabinoid receptor 2 [1] and at Cannabinoid receptor 1 [6] were 97.5% and 71.3%, respectively. Also, the EC50 on Cannabinoid receptor 2 [2] (read-out: EC50) is over 5 µM; on Cannabinoid receptor 1 [5] (read-out: EC50), 2.88 µM. Further, the Ki on Cannabinoid receptor 1 [3] and on Cannabinoid receptor 2 [4] was over 10 µM in each case.
Take `COc1cc(C(=O)c2ccc(Cl)cc2)cc(OC)c1-c1cc(Cl)cc(Cl)c1`: the EC50 entry on Cannabinoid receptor 2 [2] (hek293) and at Cannabinoid receptor 1 [5] (hek293) was “Not Active” each time. The Ki at Cannabinoid receptor 1 [3] and on Cannabinoid receptor 2 [4] was over 10 µM each time.
For the molecule `O=C(c1ccc(Cl)cc1)c1cc(O)c(-c2cc(Cl)cc(Cl)c2)c(O)c1`, the Efficacy on Cannabinoid receptor 2 [1] is 119%; on Cannabinoid receptor 1 [6], 169%. The EC50 on Cannabinoid receptor 2 [2] (read-out: EC50) was determined as 0.0897 µM; on Cannabinoid receptor 1 [5] (read-out: EC50), 3.28 µM. For the same molecule, the Ratio Ki in the assay filed under Homo sapiens was 38.5. The Ki was 4.65 µM at Cannabinoid receptor 1 [3] and 0.121 µM on Cannabinoid receptor 2 [4].
In the case of `Cc1cccc(C(=O)c2cc(O)c(-c3cc(Cl)cc(Cl)c3)c(O)c2)c1`, the EC50 result on Cannabinoid receptor 2 [2] (hek293) and at Cannabinoid receptor 1 [5] (hek293) was “Not Active” in each case. For the same molecule, the results for the Ki on Cannabinoid receptor 1 [3] and on Cannabinoid receptor 2 [4] were over 10 µM and 2.62 µM, respectively.
Consider `CCCCc1ccc(C(=O)c2cc(O)c(-c3cc(Cl)cc(Cl)c3)c(OC)c2)cc1`, for which the Efficacy on Cannabinoid receptor 2 [1] came out at 108%. The EC50 was over 5 µM at Cannabinoid receptor 2 [2] (read-out: EC50) and “Not Active” on Cannabinoid receptor 1 [5] (hek293). Also, the Ki on Cannabinoid receptor 1 [3] and at Cannabinoid receptor 2 [4] was over 10 µM in each case.
Take `CCc1ccc(C(=O)c2cc(O)c(-c3cc(Cl)cc(Cl)c3)c(O)c2)cc1`: the Efficacy at Cannabinoid receptor 2 [1] came to 52.2%. Besides, on Cannabinoid receptor 2 [7], the inhibition entry is “Active”. Moreover, the EC50 is 0.0295 µM at Cannabinoid receptor 2 [2] (read-out: EC50) and “Not Active” on Cannabinoid receptor 1 [5] (hek293). Besides, the Ki came to 1.14 µM at Cannabinoid receptor 1 [3] and 0.0376 µM at Cannabinoid receptor 2 [4].
Take `O=C(c1cc(O)c(-c2cc(Cl)cc(Cl)c2)c(O)c1)C1CCCCC1`: the Efficacy result on Cannabinoid receptor 2 [1] and on Cannabinoid receptor 1 [6] was “inactive” in each case. Also, the figures for the EC50 on Cannabinoid receptor 2 [2] (read-out: EC50) and on Cannabinoid receptor 1 [5] (read-out: EC50) were 2.54 µM and over 5 µM, respectively. Further, the Ratio Ki in the assay filed under Homo sapiens is 0.19. For the same molecule, the Ki on Cannabinoid receptor 1 [3] is 0.299 µM; on Cannabinoid receptor 2 [4], 1.59 µM.
As for `CC(C)c1ccc(C(=O)c2cc(O)c(-c3cc(Cl)cc(Cl)c3)c(O)c2)cc1`, at Cannabinoid receptor 2 [1], the Efficacy is 56%. Also, the figures for the EC50 on Cannabinoid receptor 2 [2] (read-out: EC50) and on Cannabinoid receptor 1 [5] (hek293) were 0.182 µM and “Not Active”, respectively. In addition, the Ki at Cannabinoid receptor 1 [3] worked out at 3.33 µM; at Cannabinoid receptor 2 [4], 0.161 µM.
With `CCCCc1ccc(C(=O)c2cc(OC)c(-c3cc(Cl)cc(Cl)c3)c(OC)c2)cc1`, the Efficacy entry on Cannabinoid receptor 2 [1] and at Cannabinoid receptor 1 [6] was “inactive” each time. Besides, the EC50 entry on Cannabinoid receptor 2 [2] (hek293) and on Cannabinoid receptor 1 [5] (hek293) was “Not Active” throughout. Also, the Ki on Cannabinoid receptor 1 [3] and on Cannabinoid receptor 2 [4] was over 10 µM each time.
Turning to `COc1cc(C(=O)c2ccc(C)cc2)cc(OC)c1-c1cc(Cl)cc(Cl)c1`, the Efficacy result at Cannabinoid receptor 2 [1] and at Cannabinoid receptor 1 [6] was “inactive” each time. The EC50 entry on Cannabinoid receptor 2 [2] (hek293) and at Cannabinoid receptor 1 [5] (hek293) was “Not Active” throughout. Besides, the Ki on Cannabinoid receptor 1 [3] and on Cannabinoid receptor 2 [4] was over 10 µM each time.
Take `O=C(c1ccccc1)c1cc(O)c(-c2cc(Cl)cc(Cl)c2)c(O)c1`: on Cannabinoid receptor 2 [1], the Efficacy came to 54.8%. On Cannabinoid receptor 2 [7], the inhibition result is “Active”. In addition, the Ratio Ki in the assay listed under Homo sapiens stood at 39.4. Moreover, on Cannabinoid receptor 1 [6], the Efficacy result is “inactive”. For the same molecule, at Cannabinoid receptor 1 [5] (hek293), the EC50 entry is listed as “Not Active”.
Take `Cc1ccc(C(=O)c2cc(O)c(-c3cc(Cl)cc(Cl)c3)c(O)c2)cc1`: the Efficacy at Cannabinoid receptor 2 [1] was 230%. Besides, the EC50 at Cannabinoid receptor 2 [2] (read-out: EC50) is 0.118 µM; at Cannabinoid receptor 1 [5] (hek293) it was “Not Active”. Further, in the assay listed under Homo sapiens, the Ratio Ki is 36.6. Moreover, the values for the Ki at Cannabinoid receptor 1 [3] and at Cannabinoid receptor 2 [4] were 9.43 µM and 0.258 µM, respectively. In addition, the Efficacy entry at Cannabinoid receptor 1 [6] was “inactive”.
In the case of `O=C(c1ccc(O)cc1)c1cc(O)c(-c2cc(Cl)cc(Cl)c2)c(O)c1`, at Cannabinoid receptor 2 [1], the Efficacy amounted to 75.6%. Further, the EC50 at Cannabinoid receptor 2 [2] (read-out: EC50) was over 5 µM; at Cannabinoid receptor 1 [5] (hek293), “Not Active”. The Ki on Cannabinoid receptor 1 [3] and at Cannabinoid receptor 2 [4] was over 10 µM in each case. In addition, the Efficacy entry on Cannabinoid receptor 1 [6] was “inactive”.
Take `O=C(c1ccc(C(F)(F)F)cc1)c1cc(O)c(-c2cc(Cl)cc(Cl)c2)c(O)c1`: the Efficacy at Cannabinoid receptor 2 [1] is 49.7%; on Cannabinoid receptor 1 [6] it was 37%. Moreover, the EC50 on Cannabinoid receptor 2 [2] (read-out: EC50) and on Cannabinoid receptor 1 [5] (read-out: EC50) was over 5 µM throughout. Besides, the Ki at Cannabinoid receptor 1 [3] and on Cannabinoid receptor 2 [4] was over 10 µM in each case.
For the molecule `COc1cc(C(=O)c2ccc(C)cc2)cc(O)c1-c1cc(Cl)cc(Cl)c1`, at Cannabinoid receptor 2 [1], the Efficacy is 129%. Further, the EC50 on Cannabinoid receptor 2 [2] (read-out: EC50) is over 5 µM; at Cannabinoid receptor 1 [5] (hek293), “Not Active”. The Ki at Cannabinoid receptor 1 [3] and on Cannabinoid receptor 2 [4] was over 10 µM in each case.
Take `O=C(c1cccc(C(F)(F)F)c1)c1cc(O)c(-c2cc(Cl)cc(Cl)c2)c(O)c1`: the EC50 result on Cannabinoid receptor 2 [2] (hek293) and at Cannabinoid receptor 1 [5] (hek293) was “Not Active” each time. For the same molecule, the Ki on Cannabinoid receptor 1 [3] is 4.13 µM; on Cannabinoid receptor 2 [4], over 10 µM.
`CCCCc1ccc(C(=O)c2cc(O)c(-c3cc(Cl)cc(Cl)c3)c(O)c2)cc1`: the Efficacy at Cannabinoid receptor 2 [1] is 176%. Besides, the inhibition result at Cannabinoid receptor 2 [7] is “Active”. In addition, the figures for the EC50 at Cannabinoid receptor 2 [2] (read-out: EC50) and on Cannabinoid receptor 1 [5] (hek293) were 0.254 µM and “Not Active”, respectively. The Ratio Ki in the assay filed under Homo sapiens was over 21.5. The results for the Ki on Cannabinoid receptor 1 [3] and at Cannabinoid receptor 2 [4] were over 10 µM and 0.464 µM, respectively. Moreover, the Efficacy entry at Cannabinoid receptor 1 [6] is “inactive”.
`Cc1cc(C)cc(C(=O)c2cc(O)c(-c3cc(Cl)cc(Cl)c3)c(O)c2)c1`: the Efficacy entry at Cannabinoid receptor 2 [1] and at Cannabinoid receptor 1 [6] was “inactive” each time. The EC50 entry at Cannabinoid receptor 2 [2] (hek293) and at Cannabinoid receptor 1 [5] (hek293) was “Not Active” in each case. In addition, the Ki on Cannabinoid receptor 1 [3] and on Cannabinoid receptor 2 [4] was over 10 µM each time.
Take `CCc1cccc(C(=O)c2cc(O)c(-c3cc(Cl)cc(Cl)c3)c(O)c2)c1`: the Efficacy on Cannabinoid receptor 2 [1] came out at 184%. Further, the EC50 was over 5 µM at Cannabinoid receptor 2 [2] (read-out: EC50) and “Not Active” at Cannabinoid receptor 1 [5] (hek293). The Ratio Ki in the assay listed under Homo sapiens was over 5.82. Also, the Ki is over 10 µM at Cannabinoid receptor 1 [3] and 1.72 µM at Cannabinoid receptor 2 [4]. Also, the Efficacy result on Cannabinoid receptor 1 [6] was “inactive”.
`Cc1ccc(Cn2nc(C(=O)NC3C4(C)CCC(C4)C3(C)C)cc2-c2ccc(Cl)c(C)c2)cc1` (configuration not stated) [SR-144528]: the Efficacy at Cannabinoid receptor 2 [1] came to 80.8%. On Cannabinoid receptor 1 [6], the Efficacy entry is “inactive”. The EC50 result at Cannabinoid receptor 1 [5] (hek293) is listed as “Not Active”.
In the case of `CCCCCCC(=O)c1cc(O)c(-c2cc(Cl)cc(Cl)c2)c(O)c1`, the EC50 entry on Cannabinoid receptor 2 [2] (hek293) and at Cannabinoid receptor 1 [5] (hek293) was “Not Active” throughout. The Ki on Cannabinoid receptor 1 [3] and at Cannabinoid receptor 2 [4] was over 10 µM each time.
